Measured values as given in ChEMBL document CHEMBL3259806, “Design, synthesis and biological evaluation of novel tripeptidyl epoxyketone derivatives constructed from β-amino acid as proteasome inhibitors” (Bioorg Med Chem, 2014).
Active and inactive are the calls of the source. The calls are words filed in the database; no cut-off is given here.

Assays:
[1] = target: 26S proteasome (Homo sapiens) (UniProt Q99460+P49721+P20618+P28074+P28062+P28065+P28072+O00487+P25786+P25787+P25788+P25789+P28066+P60900+O14818+Q8TAA3+P40306+A5LHX3+P49720+P28070+Q99436+Q16186+P35998+P62191+P43686+P62333+P17980+P62195+Q13200+O43242+O00232+O00231+Q15008+P51665+Q9UNM6+P55036+P48556+P60896); assay: Inhibition of chymotrypsin-like enzyme activity of purified human 20S proteasome using Suc-Leu-Leu-Val-Tyr-AMC as substrate at 1 ug/ml by fluorescence method; assay type: protein-complex assay
Procedure, shortened: (§1)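 Purified human 20S proteasome preincubated with compound for 15 min. Fluorogenic substrate Suc-Leu-Leu-Val-Tyr-AMC (50 µM) then added to read chymotrypsin-like activity.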

26S proteasome = assay: Inhibition of chymotrypsin-like enzyme activity of purified human 20S proteasome using Suc-Leu-Leu-Val-Tyr-AMC as substrate by fluorescence method; assay type: protein-complex assay; procedure, shortened: as §1
[2] = Cytotoxic activity against human NCI-H929 cells after 72 hrs by MTS assay; assay type: functional, cell-based; details: NCI-H929, 72 h
Procedure, shortened: (§2)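 100 µL cell suspension (10⁴ cells/well) seeded in 96-well plates; compound exposure 72 h, then MTS at 0.5 mg/mL final for 2–4 h. Absorbance read at 490 nm with 690 nm background subtraction. Growth inhibitory ratio = (A_control − A_sample)/A_control.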

RPMI-8226 [3] = assay: Cytotoxic activity against human RPMI8226 cells after 72 hrs by MTS assay; assay type: functional, cell-based; details: RPMI-8226, 72 h; procedure, shortened: as §2
RPMI-8226 [4] = assay: Induction of apoptosis human RPMI8226 cells assessed as PARP cleavage at 100 nM after 12 hrs by Western blot analysis; assay type: functional, cell-based
Procedure, shortened: (§3)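 RPMI 8226 cells in 6-well plates exposed to compounds for 12 h; DMSO as vehicle control. Cells rinsed twice in ice-cold PBS and lysed in 1× SDS loading buffer. Lysates run on 10% SDS–PAGE and transferred to PVDF. Blocked 1 h in 5% milk, primary antibodies 2 h, secondary 1 h, ECL detection. Probed for poly-ubiquitin, PARP, cleaved PARP, β-actin.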

RPMI-8226 [5] = assay: Induction of apoptosis human RPMI8226 cells assessed as accumulation of poly-ubiquitin at 100 nM after 12 hrs by Western blot analysis; assay type: functional, cell-based; procedure, shortened: as §3

## CC(C)C[C@H](NC(=O)[C@H](Cc1ccccc1)NC(=O)CC(NC(=O)c1cccs1)c1ccccc1)C(=O)[C@@]1(C)CO1 (some centres undefined)
[1]
  inhibition: 62.5%
26S proteasome
  IC50: 950 nM

## CC(C)C[C@H](NC(=O)[C@H](Cc1ccccc1)NC(=O)CC(NC(=O)CN1CCOCC1)c1ccccc1)C(=O)[C@@]1(C)CO1 (some centres undefined)
[1]
  inhibition: 40%

## CC(C)C[C@H](NC(=O)[C@H](Cc1ccccc1)NC(=O)CC(NC(=O)c1ccc(F)cc1)c1ccccc1)C(=O)[C@@]1(C)CO1 (some centres undefined)
[1]
  inhibition: 87.7%
[2]
  IC50: 2370 nM
26S proteasome
  IC50: 380 nM
RPMI-8226 [3]
  IC50: 1550 nM

## CC(C)C[C@H](NC(=O)CC(NC(=O)[C@H](Cc1ccccc1)NC(=O)c1ccc(F)cc1)c1ccccc1)C(=O)[C@@]1(C)CO1 (some centres undefined)
[1]
  inhibition: 0.37%

## CC(C)C[C@H](NC(=O)c1cccnc1)C(=O)NC(CC(=O)N[C@@H](Cc1ccccc1)C(=O)[C@@]1(C)CO1)c1ccccc1 (some centres undefined)
[1]
  inhibition: 3.16%

## CC(C)C[C@H](NC(=O)[C@H](Cc1ccccc1)NC(=O)CC(NC(=O)c1cccnc1)c1ccccc1)C(=O)[C@@]1(C)CO1 (some centres undefined)
[1]
  inhibition: 85.8%
[2]
  IC50: 8700 nM
26S proteasome
  IC50: 340 nM
RPMI-8226 [3]
  IC50: 4730 nM

## CC(C)C[C@H](NC(=O)[C@H](Cc1ccccc1)NC(=O)c1cnccn1)B(O)O [BORTEZOMIB]
[2]
  IC50: 10.8 nM
RPMI-8226 [3]
  IC50: 7.96 nM

## CC(C)C[C@H](NC(=O)[C@H](Cc1ccccc1)NC(=O)C[C@@H](NC(=O)c1ccc2ccccc2c1)c1ccccc1)C(=O)[C@@]1(C)CO1
RPMI-8226 [4]
  Activity: Active
[1]
  inhibition: 86.1%
[2]
  IC50: 170 nM
RPMI-8226 [5]
  Activity: Active
26S proteasome
  IC50: 110 nM
RPMI-8226 [3]
  IC50: 230 nM

## COc1ccc(C(=O)N[C@@H](CC(C)C)C(=O)NC(CC(=O)N[C@@H](Cc2ccccc2)C(=O)[C@@]2(C)CO2)c2ccccc2)cc1 (some centres undefined)
[1]
  inhibition: 0.39%

## CC(C)C[C@H](NC(=O)[C@H](Cc1ccccc1)NC(=O)C[C@H](NC(=O)c1ccc(C(F)(F)F)cc1)c1ccccc1)C(=O)[C@@]1(C)CO1
[1]
  inhibition: 25.6%

## CC(C)C[C@H](NC(=O)c1ccc(F)cc1)C(=O)NC(CC(=O)N[C@@H](Cc1ccccc1)C(=O)[C@@]1(C)CO1)c1ccccc1 (some centres undefined)
[1]
  inhibition: 1.43%

## CC(C)C[C@H](NC(=O)[C@H](Cc1ccccc1)NC(=O)CC(NC(=O)c1ccc(-c2ccccc2)cc1)c1ccccc1)C(=O)[C@@]1(C)CO1 (some centres undefined)
[1]
  inhibition: 47.3%

## CC(C)C[C@H](NC(=O)[C@H](CCc1ccccc1)NC(=O)CN1CCOCC1)C(=O)N[C@@H](Cc1ccccc1)C(=O)N[C@@H](CC(C)C)C(=O)[C@@]1(C)CO1 [CARFILZOMIB]
[2]
  IC50: 21.3 nM
RPMI-8226 [3]
  IC50: 13.2 nM

## CC(C)C[C@H](NC(=O)c1cccnc1)C(=O)NC(CC(=O)N[C@@H](CC(C)C)C(=O)[C@@]1(C)CO1)c1ccccc1 (some centres undefined)
[1]
  inhibition: 0.84%

## CC(C)C[C@H](NC(=O)c1cnccn1)C(=O)NC(CC(=O)N[C@@H](Cc1ccccc1)C(=O)[C@@]1(C)CO1)c1ccccc1 (some centres undefined)
[1]
  inhibition: 8.7%

## CC(C)C[C@H](NC(=O)CC(NC(=O)[C@H](Cc1ccccc1)NC(=O)c1ccccc1)c1ccccc1)C(=O)[C@@]1(C)CO1 (some centres undefined)
[1]
  inhibition: 0.3%

## CC(C)C[C@H](NC(=O)[C@H](Cc1ccccc1)NC(=O)C[C@H](NC(=O)c1ccc2ccccc2c1)c1ccccc1)C(=O)[C@@]1(C)CO1
[1]
  inhibition: 11.8%

## CC(C)C[C@H](NC(=O)c1ccc(F)cc1)C(=O)NC(CC(=O)N[C@@H](CC(C)C)C(=O)[C@@]1(C)CO1)c1ccccc1 (some centres undefined)
[1]
  inhibition: 5.46%

## CC(C)C[C@H](NC(=O)[C@H](Cc1ccccc1)NC(=O)CC(NC(=O)C1CCOCC1)c1ccccc1)C(=O)[C@@]1(C)CO1 (some centres undefined)
[1]
  inhibition: 69.5%
26S proteasome
  IC50: 630 nM

## CC(C)C[C@H](NC(=O)CC(NC(=O)[C@H](Cc1ccccc1)NC(=O)c1cccnc1)c1ccccc1)C(=O)[C@@]1(C)CO1 (some centres undefined)
[1]
  inhibition: 0.48%

## COc1ccc(C(=O)NC(CC(=O)N[C@@H](Cc2ccccc2)C(=O)N[C@@H](CC(C)C)C(=O)[C@@]2(C)CO2)c2ccccc2)cc1 (some centres undefined)
[1]
  inhibition: 84.1%
[2]
  IC50: 1350 nM
26S proteasome
  IC50: 340 nM
RPMI-8226 [3]
  IC50: 1160 nM

## CC(C)C[C@H](NC(=O)CC(NC(=O)[C@H](Cc1ccccc1)NC(=O)c1cnccn1)c1ccccc1)C(=O)[C@@]1(C)CO1 (some centres undefined)
[1]
  inhibition: 1.51%

## CC(C)C[C@H](NC(=O)[C@H](Cc1ccccc1)NC(=O)CC(NC(=O)c1ccccc1)c1ccccc1)C(=O)[C@@]1(C)CO1 (some centres undefined)
[1]
  inhibition: 88.5%
[2]
  IC50: 2690 nM
26S proteasome
  IC50: 440 nM
RPMI-8226 [3]
  IC50: 1680 nM

## CC(C)C[C@H](NC(=O)[C@H](Cc1ccccc1)NC(=O)CC(NC(=O)c1ccc2ccccc2c1)c1ccccc1)C(=O)[C@@]1(C)CO1 (some centres undefined)
[1]
  inhibition: 74.8%
[2]
  IC50: 700 nM
26S proteasome
  IC50: 190 nM
RPMI-8226 [3]
  IC50: 420 nM

## COc1ccc(C(=O)N[C@@H](CC(C)C)C(=O)NC(CC(=O)N[C@@H](CC(C)C)C(=O)[C@@]2(C)CO2)c2ccccc2)cc1 (some centres undefined)
[1]
  inhibition: 0.56%

## CC(C)C[C@H](NC(=O)[C@H](Cc1ccccc1)NC(=O)CC(NC(=O)c1ccc(C#N)cc1)c1ccccc1)C(=O)[C@@]1(C)CO1 (some centres undefined)
[1]
  inhibition: 72%
[2]
  IC50: 610 nM
26S proteasome
  IC50: 360 nM
RPMI-8226 [3]
  IC50: 410 nM

## CC(C)C[C@H](NC(=O)c1cnccn1)C(=O)NC(CC(=O)N[C@@H](CC(C)C)C(=O)[C@@]1(C)CO1)c1ccccc1 (some centres undefined)
[1]
  inhibition: 9.01%

## CC(C)C[C@H](NC(=O)c1ccccc1)C(=O)NC(CC(=O)N[C@@H](CC(C)C)C(=O)[C@@]1(C)CO1)c1ccccc1 (some centres undefined)
[1]
  inhibition: 6.42%

## CC(C)C[C@H](NC(=O)[C@H](Cc1ccccc1)NC(=O)C[C@@H](NC(=O)c1ccc(C(F)(F)F)cc1)c1ccccc1)C(=O)[C@@]1(C)CO1
[1]
  inhibition: 84.4%
[2]
  IC50: 230 nM
26S proteasome
  IC50: 170 nM
RPMI-8226 [3]
  IC50: 340 nM

## CC(C)C[C@H](NC(=O)[C@H](Cc1ccccc1)NC(=O)CC(NC(=O)c1cnccn1)c1ccccc1)C(=O)[C@@]1(C)CO1 (some centres undefined)
[1]
  inhibition: 48.6%

## CC(C)C[C@H](NC(=O)[C@H](Cc1ccccc1)NC(=O)CC(NC(=O)c1ccco1)c1ccccc1)C(=O)[C@@]1(C)CO1 (some centres undefined)
[1]
  inhibition: 42.3%

## COc1ccc(C(=O)N[C@@H](Cc2ccccc2)C(=O)NC(CC(=O)N[C@@H](CC(C)C)C(=O)[C@@]2(C)CO2)c2ccccc2)cc1 (some centres undefined)
RPMI-8226 [4]
  Activity: inactive
[1]
  inhibition: 0.3%
RPMI-8226 [5]
  Activity: inactive

## CC(C)C[C@H](NC(=O)[C@H](Cc1ccccc1)NC(=O)CC(NC(=O)c1ccc(C(F)(F)F)cc1)c1ccccc1)C(=O)[C@@]1(C)CO1 (some centres undefined)
[1]
  inhibition: 76%
[2]
  IC50: 960 nM
26S proteasome
  IC50: 220 nM
RPMI-8226 [3]
  IC50: 320 nM

## CC(C)C[C@H](NC(=O)c1ccccc1)C(=O)NC(CC(=O)N[C@@H](Cc1ccccc1)C(=O)[C@@]1(C)CO1)c1ccccc1 (some centres undefined)
[1]
  inhibition: 1.56%
